Assay results reported in publication PMC7610487 (Nature chemical biology, 2020).

System: zebrafish embryos
Experiment: Effects of the fluorogens on zebrafish embryogenesis
Type: in vivo
Procedure, shortened: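 Wild-type AB zebrafish embryos were raised at 28°C and staged as hours postfertilization. Fluorogen exposure started at 50% epiboly, either as a 1 h pulse or continuously overnight to 24 hpf. At 48 hpf, embryos were examined by brightfield microscopy and scored into three classes: no defect, axis defects, or dead.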

[1] = 5 μM fluorogen during 1 hour at 50% epiboly
[2] = 5 μM fluorogen overnight from 50% epiboly to 24 hpf

Cc1cc(C=C2SC(=S)NC2=O)ccc1O [HMBR, 4-hydroxy-3-methylbenzylidene rhodanine]
effects on embryos scored at 48 hpf [1]: No deleterious effects | effects on embryos scored at 48 hpf [2]: No deleterious effects

COc1cc(C=C2SC(=S)NC2=O)cc(OC)c1O [HBR-3,5DOM, 4-hydroxy-3,5-dimethoxybenzylidene rhodanine]
effects on embryos scored at 48 hpf [1]: No deleterious effects | effects on embryos scored at 48 hpf [2]: No deleterious effects
